What follows are molecules tested on CA46 (assay: Growth inhibition of human CA46 cells […] after 24 hrs). Conditions: Homo sapiens, CA46, 24 h.
Assay type: functional, cell-based
Summary of the method: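 Human CA46 Burkitt lymphoma cells treated for 24 h; growth read as cell number, IC50 derived from that count.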

| SMILES | IC50 |
| --- | --- |
| COc1ccc([C@H]2CC(=O)O[C@@H](C)C[C@@H](C)/C=C(\C)C[C@@H](C)C(=O)N[C@@H](C)C(=O)N(C)[C@H](Cc3c(Br)[nH]c4ccccc34)C(=O)N2)cc1 | 20 nM |
| COc1ccc([C@H]2CC(=O)O[C@@H](C)C[C@@H](C)/C=C(\C)CCC(=O)N[C@@H](C)C(=O)N(C)[C@H](Cc3c[nH]c4ccccc34)C(=O)N2)cc1 | 200 nM |
| COc1ccc([C@H]2CC(=O)O[C@@H](C)C[C@@H](C)/C=C(\C)CCC(=O)NCC(=O)N(C)[C@H](Cc3c(Br)[nH]c4ccccc34)C(=O)N2)cc1 | 300 nM |
| COc1ccc([C@H]2CC(=O)O[C@@H](C)C[C@@H](C)/C=C(\C)CCC(=O)N[C@@H](C)C(=O)N[C@H](Cc3c(Br)[nH]c4ccccc34)C(=O)N2)cc1 | 3000 nM |
| C/C1=C\[C@H](C)C[C@H](C)OC(=O)C[C@H](c2ccccc2)NC(=O)[C@@H](Cc2c(Br)[nH]c3ccccc23)N(C)C(=O)[C@H](C)NC(=O)CC1 | 200 nM |

Same assay, conditions: ca46

| SMILES | IC50 |
| --- | --- |
| COc1ccc([C@H]2CC(=O)NC(C)C[C@@H](C)/C=C(\C)CCC(=O)N[C@@H](C)C(=O)N(C)[C@H](Cc3c(Br)[nH]c4ccccc34)C(=O)N2)cc1 (single isomer, unassigned; diastereomer 2) | 3000 nM |
| COc1ccc([C@H]2CC(=O)NC(C)C[C@@H](C)/C=C(\C)CCC(=O)N[C@@H](C)C(=O)N(C)[C@H](Cc3c(Br)[nH]c4ccccc34)C(=O)N2)cc1 (stereo in doubt) | 750 nM |

Source: ChEMBL document CHEMBL1221308, “Synthesis and biological evaluation of new jasplakinolide (jaspamide) analogs” (Bioorg Med Chem Lett, 2010)
